Measured values: paper PMC3229621 (Biochemical pharmacology, 2011)

Columns and labels:
[1] = biological target: T1, CYP26B1 (Homo sapiens, UniProt Q9NR63); experiment: Depletion of 4-OH-RA, 18-OH-RA and 4-oxo-RA by recombinant CYP26B1; type: in vitro ADME; settings: 200 nM initial substrate, mono-exponential decay
T1 sequence (Q9NR63 1-512): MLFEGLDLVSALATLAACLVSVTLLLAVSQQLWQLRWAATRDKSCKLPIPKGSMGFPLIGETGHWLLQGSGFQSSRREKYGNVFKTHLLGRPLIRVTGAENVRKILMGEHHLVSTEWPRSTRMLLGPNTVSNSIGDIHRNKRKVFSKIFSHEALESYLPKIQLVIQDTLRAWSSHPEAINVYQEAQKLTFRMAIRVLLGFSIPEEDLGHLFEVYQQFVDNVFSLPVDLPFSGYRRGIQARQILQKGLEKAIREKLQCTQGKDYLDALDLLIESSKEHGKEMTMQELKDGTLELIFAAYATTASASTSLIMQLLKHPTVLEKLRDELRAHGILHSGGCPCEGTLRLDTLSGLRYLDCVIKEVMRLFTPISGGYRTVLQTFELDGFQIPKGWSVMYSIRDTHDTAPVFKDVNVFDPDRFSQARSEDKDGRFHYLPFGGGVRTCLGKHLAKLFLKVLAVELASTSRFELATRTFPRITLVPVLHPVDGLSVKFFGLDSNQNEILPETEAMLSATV

[2] = biological target: T2, CYP26A1 (Homo sapiens, UniProt O43174); experiment: Depletion of 4-OH-RA, 18-OH-RA and 4-oxo-RA by recombinant CYP26A1; type: in vitro ADME; settings: for kdep (depletion rate constant): CYP26A1, 200 nM initial substrate, mono-exponential decay; for fold efficiency of CYP26A1 over CYP26B1 in depleting substrate: CYP26A1 vs CYP26B1
T2 sequence (O43174 1-497): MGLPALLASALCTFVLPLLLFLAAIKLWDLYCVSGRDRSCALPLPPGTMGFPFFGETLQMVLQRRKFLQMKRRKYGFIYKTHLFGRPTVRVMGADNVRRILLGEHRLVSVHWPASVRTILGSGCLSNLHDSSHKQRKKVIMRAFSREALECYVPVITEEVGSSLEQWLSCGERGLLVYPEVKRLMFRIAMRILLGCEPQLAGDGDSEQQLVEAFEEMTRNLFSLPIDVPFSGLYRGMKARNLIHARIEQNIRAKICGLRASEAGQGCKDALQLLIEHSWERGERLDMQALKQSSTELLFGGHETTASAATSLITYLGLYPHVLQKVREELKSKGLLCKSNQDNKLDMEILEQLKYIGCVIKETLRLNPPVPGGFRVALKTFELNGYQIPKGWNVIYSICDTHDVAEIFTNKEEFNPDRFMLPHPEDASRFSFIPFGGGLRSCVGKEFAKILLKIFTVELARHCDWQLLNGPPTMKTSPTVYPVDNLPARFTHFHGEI

[3] = biological target: T1, CYP26B1; experiment: Kinetics of 4-OH-RA and 18-OH-RA formation from atRA by recombinant CYP26B1; settings: substrate atRA
[4] = system: CYP3As and CYP2C8; settings: by CYP3As and CYP2C8; cited from earlier work
[5] = biological target: T2, CYP26A1; experiment: Kinetics of 4-OH-RA and 18-OH-RA formation from atRA by recombinant CYP26A1
[6] = biological target: T3, purified CYP26B1 (Homo sapiens, UniProt Q9NR63); experiment: Ligand-induced binding spectra with purified CYP26B1
T3 sequence (Q9NR63 1-512): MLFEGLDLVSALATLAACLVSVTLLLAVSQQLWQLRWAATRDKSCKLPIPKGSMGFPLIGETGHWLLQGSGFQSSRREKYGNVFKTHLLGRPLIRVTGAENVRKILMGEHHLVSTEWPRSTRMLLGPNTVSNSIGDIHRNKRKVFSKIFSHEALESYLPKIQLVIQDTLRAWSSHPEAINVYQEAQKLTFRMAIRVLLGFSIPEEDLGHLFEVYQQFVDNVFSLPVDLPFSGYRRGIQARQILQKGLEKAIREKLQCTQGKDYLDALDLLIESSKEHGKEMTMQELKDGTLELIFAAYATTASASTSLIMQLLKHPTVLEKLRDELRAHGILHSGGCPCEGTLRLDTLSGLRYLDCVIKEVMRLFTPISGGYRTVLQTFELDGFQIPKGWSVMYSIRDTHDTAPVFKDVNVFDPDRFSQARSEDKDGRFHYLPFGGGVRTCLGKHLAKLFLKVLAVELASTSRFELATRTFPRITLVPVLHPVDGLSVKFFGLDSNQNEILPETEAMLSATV
Summary of the method: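 Human CYP26B1 expressed in Sf9 insect cells, solubilized with NP40 and cholate, and purified on a Talon cobalt affinity column. Active P450 was quantified by CO difference spectrum. Enzyme at 235 pmol/mL in 100 mM KPi (pH 7.4) with 20% glycerol; absolute spectrum recorded first. Test ligand was added to test and reference cuvettes in 12.5 nM steps until saturation and maximal absorbance change.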

[7] = substrate: CC1=C(/C=C/C(C)=C/C=C/C(C)=C/C(=O)O)C(C)(C)CCC1; experiment: cells, lysate or membranes named; settings: other: substrate atRA, 37.0 °C

## CC1=C(/C=C/C(C)=C/C=C/C(C)=C/C(=O)O)C(C)(C)CCC1O (centres unmarked) [4-OH-RA]
[1]
  kdep (depletion rate constant): 0.03 ± 0.01 min⁻¹
[2]
  kdep (depletion rate constant): 0.10 ± 0.01 min⁻¹
  fold efficiency of CYP26A1 over CYP26B1 in depleting substrate: 2–4 fold

## CC1=C(/C=C/C(C)=C/C=C/C(C)=C/C(=O)O)C(C)(C)CCC1 [atRA, All-trans-retinoic acid]
[3]
  18-OH-RA formation by CYP26B1: could be detected but the formation was insufficient to determine kinetic constants
  Vmax of CYP26B1 mediated 4-OH-RA formation relative to CYP26A1: 10%
  fold higher intrinsic clearance by CYP26B1 than by CYP3A4 and CYP2C8: approximately 100 fold
[3]; CYP26B1
  Clint, 4-OH RA formation: 43 µL/min/pmol P450
  Vmax, 4-OH RA formation: 0.81 ± 0.2 pmol/min/pmol P450
[4]
  Vmax for atRA hydroxylation: 2–5 pmol/min/pmol P450
  intrinsic clearance of atRA metabolism: 0.2–0.4 µL/min/pmol P450
[5]; formation of multiple primary metabolites (4-OH-RA, 18-OH-RA and 16-OH-RA)
  fold efficiency of CYP26A1 over CYP26B1 in overall depletion of atRA: approximately 20 fold
[5]; substrate atRA
  Km for CYP26A1 relative to CYP26B1: two-fold higher
[5]; substrate atRA, CYP26A1
  Clint, 4-OH RA formation: 190 µL/min/pmol P450
  Clint, 18-OH RA formation: 102 µL/min/pmol P450
  Vmax, 4-OH RA formation: 9.5 ± 2.2 pmol/min/pmol P450
  Vmax, 18-OH RA formation: 5.0 ± 0.5 pmol/min/pmol P450
  lower Vmax for 18-OH-RA formation compared to 4-OH-RA formation: 45%
[6]; atRA concentration dependent
  binding of atRA with CYP26B1 (magnitude of difference spectrum): tight binding
[6]; purified CYP26B1 235 pmol/mL, atRA 10 nM to 500 nM, low-to-high spin shift of heme iron
  ligand-induced difference spectrum type: type I difference spectrum

## CC1=C(/C=C/C(C)=C/C=C/C(C)=C/C(=O)O)C(C)(C)CCC1=O [4-oxo-RA]
[1]
  kdep (depletion rate constant): 0.02 ± 0.00 min⁻¹
[2]
  kdep (depletion rate constant): 0.05 ± 0.01 min⁻¹
  fold efficiency of CYP26A1 over CYP26B1 in depleting substrate: 2–4 fold

## CC(/C=C/C1=C(CO)CCCC1(C)C)=C\C=C\C(C)=C\C(=O)O [18-OH-RA, 18-hydroxyretinoic acid]
[1]
  kdep (depletion rate constant): 0.03 ± 0.01 min⁻¹
[2]
  kdep (depletion rate constant): 0.12 ± 0.01 min⁻¹
  fold efficiency of CYP26A1 over CYP26B1 in depleting substrate: 2–4 fold

B1: CYP26A1 (Homo sapiens) (protein)
chain: MGLPALLASALCTFVLPLLLFLAAIKLWDLYCVSGRDRSCALPLPPGTMGFPFFGETLQMVLQRRKFLQMKRRKYGFIYKTHLFGRPTVRVMGADNVRRILLGEHRLVSVHWPASVRTILGSGCLSNLHDSSHKQRKKVIMRAFSREALECYVPVITEEVGSSLEQWLSCGERGLLVYPEVKRLMFRIAMRILLGCEPQLAGDGDSEQQLVEAFEEMTRNLFSLPIDVPFSGLYRGMKARNLIHARIEQNIRAKICGLRASEAGQGCKDALQLLIEHSWERGERLDMQALKQSSTELLFGGHETTASAATSLITYLGLYPHVLQKVREELKSKGLLCKSNQDNKLDMEILEQLKYIGCVIKETLRLNPPVPGGFRVALKTFELNGYQIPKGWNVIYSICDTHDVAEIFTNKEEFNPDRFMLPHPEDASRFSFIPFGGGLRSCVGKEFAKILLKIFTVELARHCDWQLLNGPPTMKTSPTVYPVDNLPARFTHFHGEI
[7]; CYP26A1
  kcat: 10 pmol/min/pmol P450
[7]; CYP26A1, abstract
  kcat: 10 pmol/min/pmol

B2: CYP26B1 (Homo sapiens) (protein)
chain: MLFEGLDLVSALATLAACLVSVTLLLAVSQQLWQLRWAATRDKSCKLPIPKGSMGFPLIGETGHWLLQGSGFQSSRREKYGNVFKTHLLGRPLIRVTGAENVRKILMGEHHLVSTEWPRSTRMLLGPNTVSNSIGDIHRNKRKVFSKIFSHEALESYLPKIQLVIQDTLRAWSSHPEAINVYQEAQKLTFRMAIRVLLGFSIPEEDLGHLFEVYQQFVDNVFSLPVDLPFSGYRRGIQARQILQKGLEKAIREKLQCTQGKDYLDALDLLIESSKEHGKEMTMQELKDGTLELIFAAYATTASASTSLIMQLLKHPTVLEKLRDELRAHGILHSGGCPCEGTLRLDTLSGLRYLDCVIKEVMRLFTPISGGYRTVLQTFELDGFQIPKGWSVMYSIRDTHDTAPVFKDVNVFDPDRFSQARSEDKDGRFHYLPFGGGVRTCLGKHLAKLFLKVLAVELASTSRFELATRTFPRITLVPVLHPVDGLSVKFFGLDSNQNEILPETEAMLSATV
[7]; CYP26B1
  kcat: 0.8 pmol/min/pmol P450
[7]; CYP26B1, abstract
  kcat: 0.8 pmol/min/pmol
